One may read the inhibition as how much of the control response was suppressed. For orientation: IC50 means the point on the concentration scale where inhibition reaches its midpoint. One may read the AUC(0-inf) as the area under the concentration-time curve extrapolated to infinity. The low end stands for low exposure, the high end for high exposure. In general, clearance refers to the volume of plasma or blood freed of the substance per unit of time. Higher therefore signals a high capacity for elimination.

The values below come from ChEMBL document CHEMBL4406821, “Novel dual inhibitors targeting CDK4 and VEGFR2 synergistically suppressed cancer progression and angiogenesis” (Eur J Med Chem, 2019).

Calls of active or inactive are those of the source. The rule behind the calls is not given here.

In data set [1] the test system is T47D. Nature of the data set: Induction of apoptosis in human T47D cells assessed as decrease in Bcl2 expression at 40 nM incubated for 48 hrs by Western blot analysis. The format is functional, cell-based. The gist of the method: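 Cancer cells were exposed to graded concentrations for 48 h, washed three times in PBS and lysed in RIPA buffer. Immunoblots were probed with anti-Rb, anti-phospho-Rb, anti-Ki67 and anti-Bcl-2, each at 1:1000. β-actin served as loading control.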
A general note: In western blotting, separated proteins are transferred to a membrane and probed.

The target of data set [2] is T1, Vascular endothelial growth factor receptor 2 (Homo sapiens, UniProt P35968). The conditions noted are these: HUVEC, 40 nM.
T1 sequence (P35968 whole entry): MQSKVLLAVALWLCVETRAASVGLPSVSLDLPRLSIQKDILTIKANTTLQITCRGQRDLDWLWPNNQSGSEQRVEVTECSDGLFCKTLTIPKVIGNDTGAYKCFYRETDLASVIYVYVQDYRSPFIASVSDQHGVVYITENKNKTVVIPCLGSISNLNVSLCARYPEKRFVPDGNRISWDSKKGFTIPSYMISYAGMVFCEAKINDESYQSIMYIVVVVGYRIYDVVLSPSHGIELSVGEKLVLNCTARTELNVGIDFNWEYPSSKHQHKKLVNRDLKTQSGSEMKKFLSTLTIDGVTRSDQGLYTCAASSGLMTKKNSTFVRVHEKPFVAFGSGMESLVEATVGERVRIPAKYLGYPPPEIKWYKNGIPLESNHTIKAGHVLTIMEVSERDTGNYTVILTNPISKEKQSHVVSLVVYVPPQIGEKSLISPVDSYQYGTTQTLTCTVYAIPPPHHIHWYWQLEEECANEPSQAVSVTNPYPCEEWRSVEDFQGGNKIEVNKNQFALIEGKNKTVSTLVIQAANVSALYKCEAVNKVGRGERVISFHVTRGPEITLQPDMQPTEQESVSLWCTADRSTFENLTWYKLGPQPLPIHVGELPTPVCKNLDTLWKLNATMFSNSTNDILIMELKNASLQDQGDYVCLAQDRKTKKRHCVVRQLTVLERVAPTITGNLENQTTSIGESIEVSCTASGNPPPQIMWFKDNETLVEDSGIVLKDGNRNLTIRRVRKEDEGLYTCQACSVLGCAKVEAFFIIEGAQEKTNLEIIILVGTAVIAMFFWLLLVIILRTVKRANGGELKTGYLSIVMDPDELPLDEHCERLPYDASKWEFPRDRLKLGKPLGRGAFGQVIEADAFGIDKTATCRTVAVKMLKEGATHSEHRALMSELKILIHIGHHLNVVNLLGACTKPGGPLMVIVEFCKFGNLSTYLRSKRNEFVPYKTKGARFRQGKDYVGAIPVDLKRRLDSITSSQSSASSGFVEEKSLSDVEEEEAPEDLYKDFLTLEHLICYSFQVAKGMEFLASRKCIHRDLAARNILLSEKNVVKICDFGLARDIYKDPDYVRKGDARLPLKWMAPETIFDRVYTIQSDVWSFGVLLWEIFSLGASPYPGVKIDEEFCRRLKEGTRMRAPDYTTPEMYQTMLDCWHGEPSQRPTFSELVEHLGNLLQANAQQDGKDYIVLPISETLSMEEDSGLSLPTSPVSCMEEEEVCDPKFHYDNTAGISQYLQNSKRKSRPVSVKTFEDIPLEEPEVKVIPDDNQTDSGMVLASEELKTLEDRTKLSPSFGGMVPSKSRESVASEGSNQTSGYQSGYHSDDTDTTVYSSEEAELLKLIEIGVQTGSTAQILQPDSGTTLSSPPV
For data set [3], the system named is SiHa. The data set is described as follows: Antiproliferative activity against human SiHa cells assessed as reduction in cell viability at 80 nM incubated for 48 hrs by EdU staining based laser scanning confocal microscopy. It counts as functional. The procedure, abridged:
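Cells, 5×10^4, were seeded in 24-well plates and treated for 48 h. They were then labeled using an EdU Apollo 488 imaging kit with Hoechst 33342 nuclear stain and imaged by laser scanning confocal microscopy. Percent EdU-positive cells = EdU-positive/Hoechst-stained × 100%.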

The target in data set [4] is Serine/threonine-protein kinase Chk2 (Homo sapiens) (UniProt O96017). Nature of the data set: Inhibition of recombinant human CHK2 (5 to end residues) at 1 uM using KKKVSRSGLYRSP as substrate incubated for 40 mins in presence of [gamma-33P]-ATP by scintillation counting method relative to control. The gist of the method:
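Kinase panel profiling at 1 μM performed by Eurofins KinaseProfiler; percent inhibition reported as mean of two independent experiments.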

The target in data set [5] is Maternal embryonic leucine zipper kinase (Homo sapiens) (UniProt Q14680). The data set is described as follows: Inhibition of recombinant human MELK (1 to 340 end residues) at 1 uM using KKLNRTLSFAEPG as substrate incubated for 40 mins in presence of [gamma-33P]-ATP by scintillation counting method relative to control.
Chain of Maternal embryonic leucine zipper kinase (Homo sapiens) (Q14680 whole entry, looked up): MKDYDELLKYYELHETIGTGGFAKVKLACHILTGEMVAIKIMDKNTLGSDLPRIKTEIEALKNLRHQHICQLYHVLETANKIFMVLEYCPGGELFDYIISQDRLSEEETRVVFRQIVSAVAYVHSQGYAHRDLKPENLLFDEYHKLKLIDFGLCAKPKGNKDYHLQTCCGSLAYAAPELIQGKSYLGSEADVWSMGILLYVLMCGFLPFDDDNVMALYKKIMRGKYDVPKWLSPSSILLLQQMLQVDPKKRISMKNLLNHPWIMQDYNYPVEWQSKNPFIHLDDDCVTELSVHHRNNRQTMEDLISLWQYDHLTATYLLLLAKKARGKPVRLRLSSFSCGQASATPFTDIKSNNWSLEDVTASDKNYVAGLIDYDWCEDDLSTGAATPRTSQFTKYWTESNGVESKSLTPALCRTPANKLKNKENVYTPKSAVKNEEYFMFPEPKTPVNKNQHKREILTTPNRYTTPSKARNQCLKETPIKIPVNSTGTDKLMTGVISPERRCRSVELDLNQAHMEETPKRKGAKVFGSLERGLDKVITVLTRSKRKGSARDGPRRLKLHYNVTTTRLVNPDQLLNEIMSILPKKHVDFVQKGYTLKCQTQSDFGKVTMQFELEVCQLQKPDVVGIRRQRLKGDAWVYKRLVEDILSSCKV
Data set [6] concerns the target Protein kinase C beta type (Homo sapiens) (UniProt P05771). The data set is described as follows: Inhibition of recombinant human PKCbeta2 (2 to end residues) at 1 uM using histone H1 as substrate incubated for 40 mins in presence of [gamma-33P]-ATP by scintillation counting method relative to control.
The target of data set [7] is Serine/threonine-protein kinase NIM1 (Homo sapiens) (UniProt Q8IY84). The data set is described as follows: Inhibition of recombinant human full length NIM1 at 1 uM using KKKVSRSGLYRSPSMPENLNRPR as substrate incubated for 40 mins in presence of [gamma-33P]-ATP by scintillation counting method relative to control.
The target of data set [8] is Transient receptor potential cation channel subfamily M member 7 (Homo sapiens) (UniProt Q96QT4). The data set is described as follows: Inhibition of recombinant human CHAK1 (1180 to end residues) at 1 uM using myelin ba as substrate incubated for 40 mins in presence of [gamma-33P]-ATP by scintillation counting method relative to control. The gist of the method:
(§1)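 Tested at a single 1 uM in an outsourced commercial kinase-profiling panel, read as percent inhibition. Each value is the mean of two independent experiments.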

For data set [9], the target named is CDK4/Cyclin D3 (Homo sapiens, UniProt P11802). Nature of the data set: Inhibition of recombinant full length human CDK4/Cyclin D3 using Rb-fragmen as substrate incubated for 40 mins by [gamma-33P]-ATP based radiometric assay. The format is protein-complex assay.
Chain of CDK4/Cyclin D3 (P11802 whole entry): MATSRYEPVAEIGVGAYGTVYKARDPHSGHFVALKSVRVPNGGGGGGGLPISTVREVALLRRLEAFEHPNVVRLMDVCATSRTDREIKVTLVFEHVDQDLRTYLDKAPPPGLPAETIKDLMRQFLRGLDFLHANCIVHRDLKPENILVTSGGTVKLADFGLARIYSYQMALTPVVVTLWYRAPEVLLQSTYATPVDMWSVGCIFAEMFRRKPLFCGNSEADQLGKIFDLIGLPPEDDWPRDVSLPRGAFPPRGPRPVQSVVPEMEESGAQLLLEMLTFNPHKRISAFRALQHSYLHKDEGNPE
Chain of CDK4/Cyclin D3 (P30281 whole entry, further chain): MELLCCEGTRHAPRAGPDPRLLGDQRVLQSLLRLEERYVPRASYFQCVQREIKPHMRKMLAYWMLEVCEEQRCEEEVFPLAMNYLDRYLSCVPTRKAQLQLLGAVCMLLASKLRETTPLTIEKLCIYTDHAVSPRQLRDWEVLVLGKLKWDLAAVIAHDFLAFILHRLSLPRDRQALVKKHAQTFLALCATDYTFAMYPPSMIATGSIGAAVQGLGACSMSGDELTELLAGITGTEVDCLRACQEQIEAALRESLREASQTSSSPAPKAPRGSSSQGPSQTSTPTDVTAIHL
Data set [10] can be described thus: AUC (0 to infinity) in Sprague-Dawley rat at 10 mg/kg, po by HPLC-MS analysis. It counts as ADME, organism-based. On the set-up: dose 10 mg/kg, time infinity, route oral. To be noted: in vivo. The procedure, abridged: (§2)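 Rats fitted with jugular vein catheters for serial blood sampling. Compound dissolved in saline with 5% (v/v) DMSO and given as a single 10 mg/kg dose iv or po after an overnight fast, n = 5 per group. Plasma isolated at once and measured by HPLC with tandem MS detection. Parameters derived by noncompartmental fitting.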

For data set [11], the target named is Mitogen-activated protein kinase kinase kinase 20 (Homo sapiens) (UniProt Q9NYL2). The data set is described as follows: Inhibition of recombinant human full length ZAK at 1 uM using MBP as substrate incubated for 40 mins in presence of [gamma-33P]-ATP by scintillation counting method relative to control.
Data set [12] has as its target T1, Vascular endothelial growth factor receptor 2. Nature of the data set: Inhibition of recombinant human VEGFR2 (790 to end residues) using myelin ba as substrate incubated for 40 mins by [gamma-33P]-ATP based radiometric assay.
The nature of data set [13]: Toxicity in NOD/SCID BALB/c mouse xenografted with human SiHa cells assessed as toxic effects in lungs at 40 mg/kg, po administered for 48 hrs by hematoxylin and eosin staining method. To be noted: in vivo. The format is organism-based.
For data set [14], the system named is Mitogen-activated protein kinase 14 (Homo sapiens), Q16539 [T106M]. The data set is described as follows: Inhibition of recombinant human full length SAPK2a T106M mutant at 1 uM using myelin basic protein as substrate incubated for 40 mins in presence of [gamma-33P]-ATP by scintillation counting method relative to control. The procedure, abridged: as §1
Chain of Mitogen-activated protein kinase 14 (Homo sapiens), Q16539 [T106M] (Q16539 whole entry T106M): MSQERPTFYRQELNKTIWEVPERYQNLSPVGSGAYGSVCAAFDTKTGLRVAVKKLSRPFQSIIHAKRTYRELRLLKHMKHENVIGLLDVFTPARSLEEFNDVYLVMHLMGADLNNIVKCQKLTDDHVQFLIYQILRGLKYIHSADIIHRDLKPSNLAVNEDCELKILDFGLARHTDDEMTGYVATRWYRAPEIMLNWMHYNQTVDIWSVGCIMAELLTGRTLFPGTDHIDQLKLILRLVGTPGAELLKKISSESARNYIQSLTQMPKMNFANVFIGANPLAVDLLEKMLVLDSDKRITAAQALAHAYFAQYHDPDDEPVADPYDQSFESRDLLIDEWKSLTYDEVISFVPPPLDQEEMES
Data set [15] in a line: Toxicity in BALB/c mouse assessed as effect on blood parameter by measuring MCHC at 40 mg/kg, po administered once two days for 4 times by hematology analyzer. The conditions noted are these: in vivo.
The nature of data set [16]: Clearance in Sprague-Dawley rat at 10 mg/kg, iv by HPLC-MS analysis. It counts as ADME, organism-based. To be noted: in vivo. The gist of the method:
as §2

Data set [17] can be described thus: Toxicity in NOD/SCID BALB/c mouse xenografted with human SiHa cells assessed as toxic effects in heart at 40 mg/kg, po administered for 48 hrs by hematoxylin and eosin staining method. It counts as organism-based. To be noted: in vivo. (In general: A xenograft is tissue or cells of one species grown in another, often human tumour cells in immunodeficient mice.)

Data set [18] relates to T47D. The data set is described as follows: Induction of cell cycle arrest in human T47D cells assessed as decrease in cell accumulation in S phase at 20 to 40 nM incubated for 36 hrs by propidium iodide staining based flow cytometry. It counts as functional. The procedure, abridged: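 Cells were treated with graded concentrations for 36 h, then fixed overnight in 70% ice-cold ethanol at 4°C and resuspended in PBS. Staining used 50 µg/ml PI plus 5 µg/ml RNase at 37°C for 30 min. DNA content was analysed by FACS to give G0/G1, S and G2/M fractions.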
(In general: A flow cytometer gives signals particle by particle.)

Data set [19] addresses Macrophage colony-stimulating factor 1 receptor (Homo sapiens) (UniProt P07333). The data set is described as follows: Inhibition of recombinant human FMS (538 to end residues) at 1 uM using KKKSPGEYVNIEF as substrate incubated for 40 mins in presence of [gamma-33P]-ATP by scintillation counting method relative to control.
Data set [20] concerns the target Dual specificity mitogen-activated protein kinase kinase 6 (Homo sapiens) (UniProt P52564). Nature of the data set: Inhibition of recombinant human MKK6 (4 to end residues) at 1 uM using unactive SAPK2a as substrate incubated for 40 mins in presence of [gamma-33P]-ATP by scintillation counting method relative to control.
Data set [21] deals with HUVEC. Nature of the data set: Antiproliferative activity against HUVEC cells assessed as reduction in cell viability at 20 to 40 nM by CCK8 assay. The format is functional, cell-based. The conditions noted are these: Homo sapiens, TDE = time-dependent effect. The gist of the method: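 HUVECs, 3×10³ cells/well, kept in 1640 medium with 10% FBS at 37°C and 5% CO₂. Cells were treated at 20 or 40 nM or vehicle, and viability was read by CCK-8 (absorbance 450 nm) at 0, 12, 24, 36, 48, 60 and 72 h. Five replicates per sample.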

The target of data set [22] is Ephrin type-A receptor 5 (Homo sapiens) (UniProt P54756). The data set is described as follows: Inhibition of recombinant human EPhA5 (655 to 956 residues) at 1 uM using poly(Glu, Tyr) 4:1 as substrate incubated for 40 mins in presence of [gamma-33P]-ATP by scintillation counting method relative to control.

Chain of Transient receptor potential cation channel subfamily M member 7 (Homo sapiens) (Q96QT4 whole entry): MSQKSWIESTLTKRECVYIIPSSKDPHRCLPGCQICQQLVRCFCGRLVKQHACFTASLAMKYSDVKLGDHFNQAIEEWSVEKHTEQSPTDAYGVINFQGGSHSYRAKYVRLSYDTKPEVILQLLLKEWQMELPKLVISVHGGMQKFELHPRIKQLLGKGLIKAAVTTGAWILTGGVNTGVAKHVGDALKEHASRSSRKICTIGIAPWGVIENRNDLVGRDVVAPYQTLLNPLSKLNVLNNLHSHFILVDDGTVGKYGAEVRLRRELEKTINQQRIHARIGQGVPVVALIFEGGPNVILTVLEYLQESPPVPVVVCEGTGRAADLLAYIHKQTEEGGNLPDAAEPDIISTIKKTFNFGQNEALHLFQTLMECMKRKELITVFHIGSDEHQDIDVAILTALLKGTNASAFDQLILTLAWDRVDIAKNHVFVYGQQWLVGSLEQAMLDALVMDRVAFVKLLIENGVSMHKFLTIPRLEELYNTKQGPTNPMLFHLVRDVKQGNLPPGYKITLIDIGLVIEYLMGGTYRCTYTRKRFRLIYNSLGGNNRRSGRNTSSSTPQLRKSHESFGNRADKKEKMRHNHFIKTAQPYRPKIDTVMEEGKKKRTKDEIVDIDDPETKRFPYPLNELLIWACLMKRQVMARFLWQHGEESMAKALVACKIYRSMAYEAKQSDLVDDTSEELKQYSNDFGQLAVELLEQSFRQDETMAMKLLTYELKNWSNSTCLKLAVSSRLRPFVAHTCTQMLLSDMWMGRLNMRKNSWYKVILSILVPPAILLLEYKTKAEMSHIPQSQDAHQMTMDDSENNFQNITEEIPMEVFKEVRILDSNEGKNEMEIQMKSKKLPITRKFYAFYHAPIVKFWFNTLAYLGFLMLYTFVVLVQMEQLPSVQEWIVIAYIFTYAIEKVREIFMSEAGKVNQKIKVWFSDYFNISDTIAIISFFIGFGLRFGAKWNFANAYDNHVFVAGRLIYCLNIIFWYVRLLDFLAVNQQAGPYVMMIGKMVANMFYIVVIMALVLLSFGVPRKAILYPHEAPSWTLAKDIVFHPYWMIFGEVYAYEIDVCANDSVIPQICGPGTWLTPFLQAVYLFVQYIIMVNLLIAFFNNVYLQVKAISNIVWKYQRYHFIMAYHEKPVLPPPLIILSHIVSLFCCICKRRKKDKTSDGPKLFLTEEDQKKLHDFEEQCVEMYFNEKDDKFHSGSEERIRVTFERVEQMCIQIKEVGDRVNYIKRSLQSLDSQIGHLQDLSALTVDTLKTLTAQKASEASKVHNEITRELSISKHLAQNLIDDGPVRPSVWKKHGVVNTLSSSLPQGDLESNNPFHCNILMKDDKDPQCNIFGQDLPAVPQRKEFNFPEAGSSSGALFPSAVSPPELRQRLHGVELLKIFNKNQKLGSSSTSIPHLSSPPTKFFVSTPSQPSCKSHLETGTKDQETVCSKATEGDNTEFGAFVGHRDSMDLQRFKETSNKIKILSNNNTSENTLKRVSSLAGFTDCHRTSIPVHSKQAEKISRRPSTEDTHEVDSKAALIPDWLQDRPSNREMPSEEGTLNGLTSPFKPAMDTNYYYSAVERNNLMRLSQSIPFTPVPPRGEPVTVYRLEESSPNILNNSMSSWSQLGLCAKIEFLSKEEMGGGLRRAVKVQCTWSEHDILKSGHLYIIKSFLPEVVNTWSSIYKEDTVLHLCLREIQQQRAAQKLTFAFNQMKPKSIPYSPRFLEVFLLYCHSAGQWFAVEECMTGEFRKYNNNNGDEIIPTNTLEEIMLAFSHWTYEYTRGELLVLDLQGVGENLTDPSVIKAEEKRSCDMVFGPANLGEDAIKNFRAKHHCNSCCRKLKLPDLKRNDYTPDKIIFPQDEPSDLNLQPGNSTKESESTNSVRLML

As for `COc1cc2nccc(Oc3ccc(NC(=O)C4(C(=O)Nc5ccc(F)cc5)CC4)cc3)c2cc1OC` [CABOZANTINIB], the outcome in data set [1] was Active. In addition, the inhibition entry in data set [2] and in data set [3] was “Active” each time.
`Cc1ccc(NC(=O)C2(C(=O)Nc3ccc(Nc4ncc(F)c(-c5cc(F)c6nc(C)n(C(C)C)c6c5)n4)cc3)CC2)cc1`: the inhibition is 22% in [4]; 53% in data set [5]; 47% in data set [6]; 66% in data set [7]; 0% in [8]; 14% in data set [11]. Further, the inhibition is 60% in [14]; 64% in data set [19]; 16% in [20]; “Tde” in [21]; 33% in data set [22]. Further, the half-maximal inhibitory concentration (IC50) in data set [9] and in data set [12] was 46 nM each time. This compound yielded an area under the curve AUC(0-inf) in data set [10] of 6000 ng·h/mL. In addition, the Activity entry in data set [13], in data set [15] and in [17] was “Non-Toxic” each time. The clearance in data set [16] was 16.7 mL/min/kg. The outcome in data set [18] was Active.
